The nature of this data set: Toxicity liver stage against HepG2, at 10uM. Details: test concentration 10 uM, cell line HepG2-A16-CD81EGFP. The following applies: human, HepG2-A16-CD81EGFP cells; read-out: INHIBITION
The data set is classed as cell-based. In short, it runs like this: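 Uninfected HepG2-A16-CD81EGFP cells, 3 × 10^3 per well, 1536-well, plated on prespotted compound at 10 μM final, parasite-free screening media added to match infected plates; puromycin 10 μM positive, DMSO 0.5% negative; run in parallel with 48 h PbLuc assay at 37 °C, 5% CO2; viability by CellTiter-Glo luminescence, normalized to controls.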
For the compound `COC(=O)c1cccc(C(=O)N(C)Cc2cccc(F)c2)c1`, the cytotoxicity at 10 µM was 5.75%. With `Cn1cccc(NC(=O)NCc2cccc(CO)c2)c1=O`, the cytotoxicity at 10 µM was -55.5%. For the compound `O=C(COc1cccc(Br)c1)N1CCOCC1c1ncon1` (centres undefined), the cytotoxicity at 10 µM is -9.36%. Next, `c1cnc(N2CCO[C@H]3CN(CC4CCC4)C[C@H]32)cn1`: -102%; `COc1ccc(OC)c(S(=O)(=O)NCC2(OC)CCSC2)c1` (centres undefined): -12.8%; `CC(C)(C)n1ncc2c1CCCC2NCc1cccc2c1OCO2` (centres undefined): 3.37%. The figure for `c1cncc(CNCCc2cccs2)c1` is -5.68%; for `Cc1cnn(C2CN(c3ccccc3S(=O)(=O)C(F)(F)F)C2)c1` it is 11.5%; for `COc1cccc(-n2nnc(C(=O)N3CCN(C)CC3C)c2C)c1` (centres undefined) it is -4.05%. `O=C(c1ccc(-c2cn[nH]c2)nc1)N1CCC(N2CCOCC2)CC1`: the cytotoxicity at 10 µM worked out at 1.38%. The figure for `CC(=O)N[C@H]1CN(S(=O)(=O)N(C)Cc2ccccc2)C[C@@H]1C1CC1` is -144%; for `Cc1cc(F)ccc1N1CCCC(NS(=O)(=O)CCCF)C1=O` (centres undefined) it is -3.14%.

In the case of `CC(C)(C)c1nnc(CN2CCCC2Cn2cncn2)o1` (centres undefined), the cytotoxicity at 10 µM is -4.04%. For the compound `CCn1c(N)nc2cc(C(=O)NCCc3ccncc3)cnc21`, the cytotoxicity at 10 µM was 1.22%. For `COc1ccc(Cl)cc1CCNC(=O)NCc1ncnn1C`, the cytotoxicity at 10 µM was found to be 2.06%.

As to `Cc1nnc([C@H]2C[C@@H]3CCN(Cc4ccc(C)o4)C[C@H]3O2)[nH]1`, the cytotoxicity at 10 µM was -2.1%. The figure for `COc1cccc(C(NCc2ccc(SC)cc2)c2nccn2C)c1` (centres undefined) is -5.54%; for `CC1CCCCN1c1nc2c(c(=O)[nH]1)CCN(Cc1cccnc1)C2` (centres undefined) it is -6.15%; for `Cc1cnn(CCNCC(O)c2ccc3c(c2)OCCO3)c1` (centres undefined) it is 3.31%.

For `Cc1nc(C)c(C(=O)NCCNC(=O)Cc2ccc(F)cc2)s1`, the cytotoxicity at 10 µM is -5.68%. The figure for `CC(=O)N[C@H]1CCN(c2nc(C)nc3c2c(C)nn3C)C1` is 4.61%; for `Cc1ccc(C(=O)N2C[C@H](OCc3cccnc3)[C@H]3COC[C@H]32)cn1` it is -1.52%. Next, `CC(C)C(C(=O)N1CCC(Nc2cccnn2)CC1)n1cncn1` (centres undefined): -4.35%; `CN(CC1(CO)CCC1)C(=O)c1cc(COc2ccccc2F)[nH]n1`: 12.1%; `CCc1ccc(C(=O)N2CC(C(=O)NC(C)C)C3(CCOCC3)C2)cc1` (centres undefined): 3.65%. The figure for `CCCN(C(=O)c1ocnc1C)C1CCCN(Cc2ccccc2)C1` (centres undefined) is -7.79%; for `COc1cccc(OCC2CCCN(Cc3ccncc3)C2)c1` (centres undefined) it is -7.66%; for `CN(C)CCn1c2c(ccc1=O)CC(NCc1cnn(C)c1)CC2` (centres undefined) it is -105%.

For the compound `Fc1cnc(N2CCCn3c(nnc3Cn3ccnc3)C2)nc1`, the cytotoxicity at 10 µM is -140%.

On to `CCOc1cc(CNc2nnn(C)n2)ccc1OCc1ccc(Cl)cc1`, for which the cytotoxicity at 10 µM was found to be 6.04%. The figure for `Cc1ccc(C(=O)Nc2cn[nH]c2)cc1` is -8.83%; for `CNC(=O)c1ccc(C2CN(C(=O)c3cnn(C)c3)CCO2)nc1` (centres undefined) it is -24.2%; for `O=C(COc1ccc(Br)cc1F)Nc1cn[nH]c1` it is -24.1%. On to `CN(C)C(=O)N1CC(=O)NCC12CCN(C(=O)c1ccco1)C2` (centres undefined), for which the cytotoxicity at 10 µM was -0.125%. On to `Cc1ccc(CNCc2nnc3n2CCCC3C(F)(F)F)o1` (centres undefined), for which the cytotoxicity at 10 µM was 19.5%. For `CC(C)N1CCC(Cc2cncc(-c3ccccc3C(=O)O)n2)C1` (centres undefined), the cytotoxicity at 10 µM was -10%.

Regarding `Cc1cc(N2CCC3(CCCN(CCO)C3=O)C2)nc(C)c1C#N` (centres undefined), the cytotoxicity at 10 µM was 7.41%.

In the case of `CCN(Cc1ccc(C(C)C)cc1)C(=O)c1csc(CN(C)C)n1`, the cytotoxicity at 10 µM is -3.84%. The figure for `Cc1ncccc1NC(=O)c1nc2c(n1C)CCN(C(=O)C1CC1)C2` is -99.6%.

The values are drawn from ChEMBL document CHEMBL4513216, “Probing the Open Global Health Chemical Diversity Library for Multistage-Active Starting Points for Next-Generation Antimalarials” (ACS Infect Dis, 2020).
